Assay [1] deals with Melanocortin receptor 3 (Mus musculus, UniProt P33033). The assay is described as follows: Antagonist activity at mouse MC3 receptor expressed in HEK293 cells after 6 hrs by cAMP-based beta-galactosidase reporter gene assay. It is filed as functional, cell-based. Particulars: read-out: pA2 (converted). In general terms: A reporter such as luciferase makes a cellular process visible.

Assay [2] concerns the target Melanocortin receptor 3 (Mus musculus) (UniProt P33033). The assay is described as follows: Partial agonist activity at mouse MC3 receptor expressed in HEK293 cells at 10^-4 M to 10^-12 M after 6 hrs by cAMP-based beta-galactosidase reporter gene assay. It counts as functional, cell-based. A digest of the protocol:
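In the mMC3R HEK-293 CRE/β-galactosidase reporter assay, cells were exposed 6 h to peptide at 10^-4 to 10^-12 M in IBMX/BSA medium. Maximal efficacy is expressed relative to NDP-MSH run on the same plate.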

Assay [3] is filed under the species Mus musculus. Kind of assay: Selectivity for mouse MC3 receptor over mouse MC4 receptor.

We go through one compound from ChEMBL document CHEMBL2321783, “Structure-activity relationships of peptides incorporating a bioactive reverse-turn heterocycle at the melanocortin receptors: identification of a 5800-fold mouse melanocortin-3 receptor (mMC3R) selective antagonist/partial agonist versus the mouse melanocortin-4 receptor (mMC4R)” (J Med Chem, 2013).

Sequence of Melanocortin receptor 3 (Mus musculus) (P33033 whole entry): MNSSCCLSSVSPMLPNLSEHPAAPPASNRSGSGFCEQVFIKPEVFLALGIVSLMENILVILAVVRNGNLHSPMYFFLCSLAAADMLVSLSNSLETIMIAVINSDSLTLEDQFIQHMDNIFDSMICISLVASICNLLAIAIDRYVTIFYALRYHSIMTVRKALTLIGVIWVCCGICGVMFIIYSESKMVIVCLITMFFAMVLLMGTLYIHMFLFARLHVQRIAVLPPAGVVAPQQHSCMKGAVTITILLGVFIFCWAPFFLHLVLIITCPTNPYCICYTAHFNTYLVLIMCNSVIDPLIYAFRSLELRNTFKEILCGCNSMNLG
Sequence of Melanocortin receptor 3 (P33033 whole entry): as above

Consider `C[C@@H]1NC(=O)[C@H](CC(N)=O)NC(=O)[C@H](Cc2c[nH]c3ccccc23)N2C[C@H](CCCNC(=N)N)NC(=O)[C@@H](CSCC2=O)NC(=O)[C@@H](Cc2ccc(-c3ccccc3)cc2)NC(=O)[C@H](Cc2cnc[nH]2)NC(=O)[C@@H](NC(=O)[C@@H](N)Cc2ccc(O)cc2)CSSC[C@@H](C(=O)N[C@@H](Cc2ccc(O)cc2)C(N)=O)NC(=O)[C@H](Cc2ccccc2)NC1=O`, for which the Kb in assay [1] was 0.126 nM. Further, in assay [2], the Emax (usually the size of the effect at its maximum, as opposed to the concentration needed) was 10%. Besides, in assay [3], the Selectivity ratio amounted to 5800.
